This is an account of results in ChEMBL document CHEMBL3244308, “Potential antitumor agents. 22. Latentiated congeners of the 4'-(9-acridinylamino)methanesulfonanilides” (J Med Chem, 1977).

For series [1], the system named is L1210. In words: Antitumor activity against mouse L1210 cells intraperitoneally xenografted in ip dosed C3H/DBA2 F1 hybrid mouse assessed as increase in host lifespan administered daily for 5 days starting 24 hrs post-tumor implantation. In kind it is functional. In outline: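 10⁵ L1210 cells implanted ip into 18.5-22.5-g C3H/DBA2 F1 mice. Daily ip treatment for 5 days from 24 h after implant, as water-soluble salts (methanesulfonate or hydrochloride) or as homogenized suspensions in aqueous methylcellulose. Groups of six mice. Read-out is increase in life span (T/C% − 100) at the optimum dose (maximal life-span increase, mg/kg/day); 50-day survivors counted.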

Series [2] is described as follows: Lipophilic-hydrophilic balance, Rm of the compound by reversed-phase partition chromatography. In kind it is physicochemical.
Series [3] concerns Mus musculus. In words: Toxicity in ip dosed mouse assessed as optimum dose that providing maximum increase in life span administered qd for 1 to 5 days. In kind it is organism-based. Particulars: in vivo. In short, it runs like this:
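Mice were C3H/DBA2 F1 hybrids weighing 18.5-22.5 g. L1210 cells (10^5) were implanted ip or sc above the right axilla. Daily ip treatment began 24 h later and continued for 5 days (dq 1-5), given in water or as a homogenized suspension in aqueous methylcellulose. The optimum dose (mg/kg/day) is the one giving maximum life-span increase (T/C% - 100). Groups were six mice; 50-day survivors were counted.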

The subject of series [4] is L1210. In words: Antitumor activity against mouse L1210 cells subcutaneously xenografted in ip dosed C3H/DBA2 F1 hybrid mouse assessed as increase in host lifespan administered daily for 5 days starting 24 hrs post-tumor implantation. In kind it is functional. In short, it runs like this:
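10⁵ L1210 cells implanted sc above the right axilla into 18.5-22.5-g C3H/DBA2 F1 mice. Daily ip dosing for 5 days from 24 h after implant, as water-soluble salts or as homogenized suspensions in aqueous methylcellulose. Groups of six mice. Increase in life span (T/C% − 100) at the optimum dose (maximal life-span increase, mg/kg/day); 50-day survivors counted.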

The subject of series [5] is Blood. Briefly: Stability in mouse blood assessed as 4'-(9-acridinylamino)methanesulfonanilide release at 37 degC. In kind it is ADME, tissue-based.
A short description of series [6]: Half life of the compound in 0.1 M mercaptoethanol buffer at pH 7.4 at 37 degC by thiolytic assay. In kind it is physicochemical.

By ILS is commonly meant how much longer treated animals lived than controls. Broadly, the half-life is the time in which the quantity being followed falls by half. A lower half-life goes with fast loss.

Regarding `CCCC(=O)N(c1ccc(Nc2c3ccc([N+](=O)[O-])cc3nc3c(C)cccc23)cc1)S(C)(=O)=O`, the ILS in series [1] stood at 71%; in series [4], 31%. Further, the Rm in series [2] was 0.31. Further, in series [3], the Activity is 50 mg/kg.

Turning to `CC(=O)N(c1ccc(Nc2c3ccc([N+](=O)[O-])cc3nc3c(C)cccc23)cc1)S(C)(=O)=O`, the ILS in series [1] is recorded as 217%; in series [4] it was 188%. Also, the Rm in series [2] is -0.03. Besides, the Activity in series [3] worked out at 200 mg/kg.

For the compound `CCC(=O)N(c1ccc(Nc2c3ccc([N+](=O)[O-])cc3nc3c(C)cccc23)cc1)S(C)(=O)=O`, the ILS came to 81% in series [1] and 27% in series [4]. Moreover, the Rm in series [2] is recorded as 0.2. Also, the Activity in series [3] is 50 mg/kg.

Turning to `Cc1cccc2c(Nc3ccc(NS(C)(=O)=O)cc3)c3ccc([N+](=O)[O-])cc3nc12`, the ILS is given as 113% in series [1] and 98% in series [4]. For the same compound, the Rm in series [2] is recorded as -0.01. Moreover, the Activity in series [3] came to 100 mg/kg.

For `CCCCCCCCC(=O)N(c1ccc(Nc2c3ccccc3nc3cc([N+](=O)[O-])ccc23)cc1)S(C)(=O)=O`, the increase in life span (ILS) was determined as 144% in series [1] and 61% in series [4]. The Rm in series [2] worked out at 0.71. In addition, in series [3], the Activity turned out to be 75 mg/kg.

Regarding `CC(=O)N(c1ccc(Nc2c3ccccc3nc3ccccc23)cc1)S(C)(=O)=O.Cl`, the ILS in series [1] is 109%; in series [4], 68%. The Stability entry in series [5] was “Unstable”. Moreover, in series [2], the Rm is recorded as -0.14. The half-life in series [6] is 6.6 h. For the same compound, in series [3], the Activity stood at 160 mg/kg.

In the case of `CN(C)/N=N/c1ccc2c(Nc3ccc(NS(C)(=O)=O)cc3)c3ccccc3nc2c1.Cl`, the ILS was 110% in series [1] and 38% in series [4]. In series [2], the Rm was determined as 0.22. In series [3], the Activity was determined as 8 mg/kg.

For `CCCN(C)/N=N/c1ccc2c(Nc3ccc(NS(C)(=O)=O)cc3)c3ccccc3nc2c1.CS(=O)(=O)O`, the ILS in series [1] is recorded as 98%; in series [4], 27%. In series [2], the Rm was 0.47. Further, the Activity in series [3] worked out at 15 mg/kg.

As to `COc1cc(NS(C)(=O)=O)ccc1Nc1c2ccccc2nc2cc(/N=N/N(C)C)ccc12.Cl`, the ILS in series [1] was 141%; in series [4], 34%. The same compound yielded a Rm in series [2] of 0.38. Further, the Activity in series [3] turned out to be 10 mg/kg.

As to `CCCN(C)/N=N/c1ccc2c(Nc3ccc(NS(C)(=O)=O)cc3OC)c3ccccc3nc2c1.CS(=O)(=O)O`, the ILS in series [1] came out at 100%; in series [4] it was 59%. Further, the Rm in series [2] was 0.65. Further, the Activity in series [3] was 15 mg/kg.

In the case of `CS(=O)(=O)Nc1ccc(Nc2c3ccccc3nc3cc(N=[N+]=[N-])ccc23)cc1.Cl`, the ILS turned out to be 216% in series [1] and 64% in series [4]. The Rm in series [2] was -0.02. Also, in series [3], the Activity turned out to be 16 mg/kg.

As for `COc1cc(NS(C)(=O)=O)ccc1Nc1c2ccccc2nc2cc(N=[N+]=[N-])ccc12.Cl`, the ILS in series [1] turned out to be 118%; in series [4] it was 47%. The Rm in series [2] was found to be 0.14. The Activity in series [3] was found to be 8 mg/kg.

With `COc1cc(NS(C)(=O)=O)ccc1Nc1c2ccccc2nc2ccccc12` [AMSACRINE], the values for the ILS in series [1] and in series [4] were 114% and 27%, respectively. The same compound displayed a Rm in series [2] of 0.18. In addition, the Activity in series [3] amounted to 6.7 mg/kg.
